{"data": "Measurements from different studies", "PRKCE": "Protein kinase C epsilon type (PRKCE, Homo sapiens, UniProt Q02156)", "SETD7": "Histone-lysine N-methyltransferase SETD7 (SETD7, Homo sapiens, UniProt Q8WTS6)", "MMP2": "72 kDa type IV collagenase (MMP2, Homo sapiens, UniProt P08253)", "PTGIR": "Prostacyclin receptor (PTGIR, Homo sapiens, UniProt P43119)", "F10": "Coagulation factor X (F10, Homo sapiens, UniProt P00742)", "note": "Compare with care: the assays were run in different laboratories."}
{"SMILES": "CCOC(=O)c1ccc(OC(=O)CCCCCNC(=N)N)cc1", "target": "Ubiquitin carboxyl-terminal hydrolase isozyme L1 (UCHL1, Homo sapiens, UniProt P09936)", "read-out": "enzyme activity", "mode": "inhibitor", "tested at": "10 µM", "inhibition": "5%"}
{"SMILES": "C#Cc1n[nH]c2c(-c3cn(C(C)c4ccccn4)c(=O)[nH]c3=O)cc(F)cc12 (stereo not shown)", "target": "PRKCE", "read-out": "enzyme activity", "mode": "inhibitor", "tested at": "1 µM", "inhibition": "3.8%"}
{"SMILES": "CC(C)=CCCC1(C)C=Cc2c(O)c3c(c(CC=C(C)C)c2O1)OC12C(=CC4CC1C(C)(C)OC2(C/C=C(/C)C(=O)O)C4O)C3=O (stereo not shown)", "target": "SETD7", "read-out": "cell-free assay", "tested at": "10 µM", "inhibition": "11%"}
{"SMILES": "COc1ccc(S(=O)(=O)N(CC(=O)NO)CC(C)C)cc1", "target": "MMP2", "read-out": "enzyme activity", "mode": "inhibitor", "tested at": "0.1 µM", "inhibition": "71%"}
{"SMILES": "CC(C)=CCC[C@]1(C)C=Cc2c(O)c3c(c(CC=C(C)C)c2O1)O[C@]12C(=C[C@@H]4C[C@H]1C(C)(C)O[C@@]2(C/C=C(/C)C(=O)O)C4=O)C3=O", "target": "SETD7", "read-out": "cell-free assay", "tested at": "10 µM", "inhibition": "-5%"}
{"SMILES": "CCN(CC)CCCC[C@H](NC(=O)[C@H](CC(C)C)NC(=O)[C@H](C)NC(=O)[C@H](Cc1ccccc1)NC(=O)c1ccc(C(C)(C)C)cc1)C(=O)N[C@@H](CO)C(=O)OC", "target": "Beta-2 adrenergic receptor (ADRB2, Homo sapiens, UniProt P07550)", "read-out": "ligand displacement", "technique": "radioligand", "tested at": "10 µM", "inhibition": "-1%"}
{"SMILES": "CN(C)C(=O)COC(=O)Cc1ccc(OC(=O)c2ccc(NC(=N)N)cc2)cc1", "target": "MMP2", "read-out": "enzyme activity", "mode": "inhibitor", "tested at": "10 µM", "inhibition": "83%"}
{"SMILES": "Cc1ncc(C)n2nc(/C=C/c3nc(N4CCCC4)cc(N4CCOCC4)n3)nc12", "target": "PTGIR", "read-out": "cell-free assay", "tested at": "10 µM", "inhibition": "22%"}
{"SMILES": "c1ccc(C(NCCNC(c2ccccc2)c2ccccc2)c2ccccc2)cc1", "target": "F10", "read-out": "enzyme activity", "mode": "inhibitor", "tested at": "10 µM", "inhibition": "-9%"}
{"SMILES": "O=C(Nc1cccnn1)N1CCN([C@@H]2CCOc3cc(C(F)(F)F)ccc32)CC1", "target": "PTGIR", "read-out": "cell-free assay", "tested at": "20 µM", "inhibition": "-15%"}
{"SMILES": "CC(C)C[C@H](NC(=O)[C@H](Cc1ccccc1)NC(=O)c1cnccn1)B(O)O", "target": "F10", "read-out": "enzyme activity", "mode": "inhibitor", "tested at": "33 µM", "inhibition": "48.8%"}
{"SMILES": "N=C(N)c1ccc2cc(OC(=O)c3ccc(N=C(N)N)cc3)ccc2c1", "target": "MMP2", "read-out": "enzyme activity", "mode": "inhibitor", "tested at": "10 µM", "inhibition": "0%"}
{"SMILES": "Cn1cc(-c2cc(F)cc(N3CCn4c(cc5c4CCCC5)C3=O)c2CO)cc(Nc2ccc(N3CCN(C4COC4)CC3)cn2)c1=O", "target": "G protein-coupled receptor kinase 6 (GRK6, Homo sapiens, UniProt P43250)", "read-out": "enzyme activity", "mode": "inhibitor", "tested at": "0.1 µM", "inhibition": "4%"}
{"SMILES": "CN1CCN(c2nc(N)c3ccccc3n2)CC1", "target": "Neuronal acetylcholine receptor subunit alpha-7 (CHRNA7, Homo sapiens, UniProt P36544)", "read-out": "ligand displacement", "technique": "radioligand", "tested at": "0.1 µM", "inhibition": "31.9%"}
{"SMILES": "C#Cc1n[nH]c2c(-c3cn([C@@H](C)c4ccccc4)c(=O)[nH]c3=O)cc(F)cc12", "target": "PRKCE", "read-out": "enzyme activity", "mode": "inhibitor", "tested at": "0.1 µM", "inhibition": "7.2%"}
{"SMILES": "Cn1cc(-c2cccc(N3CCc4c(sc5c4CC(C)(C)C5)C3=O)c2CO)cc(Nc2ccncn2)c1=O", "target": "G protein-coupled receptor kinase 5 (GRK5, Homo sapiens, UniProt P34947)", "read-out": "enzyme activity", "mode": "inhibitor", "tested at": "1 µM", "inhibition": "-5%"}
